Published values gathered from unrelated publications.
Protocols differ between the studies behind these lines.
Target: Bone morphogenetic protein receptor type-1B (BMPR1B, Homo sapiens, UniProt O00238)

| Compound | observed | technique | tested at | remaining binding |
| --- | --- | --- | --- | --- |
| O=C(c1ccc(Nc2ncc(Cl)c(-c3cc4ccccc4s3)n2)cc1)N1CCC(N2CCCC2)CC1 | binding | competition with immobilised ligand | 1 µM | 62% |
| COc1cnc(Nc2cccc(S(N)(=O)=O)c2)nc1N1CCN(c2ccccc2)C(=O)C1 | binding | competition with immobilised ligand | 1 µM | 100% |
| CN([C@@H]1CCc2c(CC(=O)O)c3cc(S(C)(=O)=O)ccc3n2C1)S(=O)(=O)c1ccc(F)cc1 | cell-free assay | competition with immobilised ligand | 1 µM | 100% |
| FC(F)(F)Oc1cccc(-c2cnc3ccc(-c4ccncc4)nn23)c1 | cell-free assay | competition with immobilised ligand | 5 µM | 22% |
| O=C(Nc1c[nH]nc1C(=O)NC1CCNCC1)c1cc(F)cc(F)c1 | binding | competition with immobilised ligand | 1 µM | 84% |
| COc1ccc2c(c1)O[C@H](c1ccc(OC)c(OC)c1)C[C@@H]2NC(=O)C1(c2ccc3c(c2)OC(F)(F)O3)CC1 | cell-free assay | competition with immobilised ligand | 1 µM | 100% |
| COc1ncc2cc3ccccc3nc2c1C#N | cell-free assay | competition with immobilised ligand | 5 µM | 89% |
| N[C@@H]1CCN(c2nccc(-c3cnn4ncccc34)n2)C1 | binding |  | 1 µM | 94% |
| O=c1nc(-c2ccccn2)sc2ccccc12 | cell-free assay | competition with immobilised ligand | 1 µM | 75% |
| COc1ccnn2ncc(-c3ccnc(N(C)C)n3)c12 | binding |  | 1 µM | 51% |
| O=C(c1ccc(Nc2ncc(Cl)c(-c3ccc(Cl)s3)n2)cc1)N1CCC(N2CCCC2)CC1 | binding | competition with immobilised ligand | 1 µM | 18% |
| CN(CCCC(F)(F)F)c1nccc(-c2cnn3ncccc23)n1 | binding |  | 1 µM | 93% |
| CC1=C(C#N)C(c2ccc3c(c2)c(NC(=O)c2ccccc2C)nn3C)C(C#N)=C(C)N1 | cell-free assay | competition with immobilised ligand | 1 µM | 91% |
| CN(c1nccc(-c2cnn3ncccc23)n1)C1CC1 | binding |  | 1 µM | 76% |
| O=C(c1ccc(Nc2nccc(-c3cc4ccccc4s3)n2)cc1)N1CCC(N2CCCC2)CC1 | binding | competition with immobilised ligand | 1 µM | 41% |
| Nc1ncc2c(n1)-c1c([nH]c3ccc(C#CC4CC4)cc13)CCCC2 | binding | competition with immobilised ligand | 1 µM | 96% |
| C=CC(=O)N1CCC(C(=O)NCC(=O)N2CCN(c3nc(-c4cnc(N)nc4C(F)F)nc(N4CCOCC4)n3)CC2)CC1 | binding | competition with immobilised ligand | 1 µM | 64% |
| O=C(NCc1ncc(C(F)(F)F)cc1Cl)c1ccc2c(c1)C1(CCS(=O)(=O)CC1)[C@H](C1CC1)N2S(=O)(=O)c1ccc(F)cc1 | cell-free assay | competition with immobilised ligand | 1 µM | 93% |
| CN(C)c1nccc(-c2cnc3ncccn23)n1 | binding |  | 1 µM | 82% |
| CNC(=O)[C@@H]1CC[C@@H](n2c(-c3ccc4cnccc4c3)nc3ccc(C(=O)NCc4cccc(C(N)=O)c4)cc32)C1 | binding | competition with immobilised ligand | 1 µM | 80% |
| CN(C)c1ncc(F)c(-c2cnn3ncccc23)n1 | binding |  | 1 µM | 64% |
| O=C1CCc2cc(Nc3cc(OC4CCOCC4)c([N+](=O)[O-])cc3Cl)ccc2N1 | cell-free assay | competition with immobilised ligand | 1 µM | 87% |
